Experimental data reported in ChEMBL document CHEMBL1149431 (Bioorg Med Chem Lett, 2006).
Calls of active or inactive are those of the source. No cut-off for these calls is given here.

Columns and labels:
[1] = Metabolic stability by incubation with human hepatocytes; type: ADME, cell-based, Liver, Hepatocyte
In short: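 Compounds at 23 µM incubated separately with pooled (n = 2) cryopreserved human hepatocytes (2 million cells/mL) in phenol-red-free Waymouth's medium with FBS 4.5%, insulin, glutamine 3.6 mM, pyruvate 4.5 mM, dexamethasone 0.9 µM; 1% methanol. Samples at 0, 180, 360 min quenched in acetonitrile, protein spun off. Half-life from parent disappearance.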

[2] = Metabolic stability by incubation with human liver microsomes; type: ADME, Microsome
In short: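 Human liver microsomes (4 mg protein/mL) incubated with compound at 23 µM, 37 ± 1 °C, in 50 mM potassium phosphate pH 7.4 with 3 mM MgCl2 and 1 mM EDTA. Sampled at 0, 90 and 180 min; half-life calculated from loss of parent compound.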

[3] = target: Sodium-dependent noradrenaline transporter (Homo sapiens, UniProt P23975); test: Inhibition of reuptake of Norepinephrine
Rattus norvegicus [4] = test: Effect on latency in tail flick in rat after 1 and 2 hrs of administration of 50 mg/kg, ip; type: functional, organism-based; parameters: dose 50 mg/kg; conditions: tested as the 2H-labelled form
In short: (§1)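 Rat tail-flick model; single intraperitoneal dose of 50 mg/kg, with 5 mg/kg ip morphine and saline as controls. Tail-flick latency (s) read at 1, 2, 4 and 8 h after dosing. n = 9–10 per group; significance vs control by Dunnett's test (p<0.05, p<0.01).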

Rattus norvegicus [5] = test: Effect on latency in tail flick in rat after 1,2,4 and 8 hrs of administration of 50 mg/kg, ip; type: functional, organism-based; parameters: dose 50 mg/kg; in short: as §1

Sequence of Sodium-dependent noradrenaline transporter (P23975 whole entry): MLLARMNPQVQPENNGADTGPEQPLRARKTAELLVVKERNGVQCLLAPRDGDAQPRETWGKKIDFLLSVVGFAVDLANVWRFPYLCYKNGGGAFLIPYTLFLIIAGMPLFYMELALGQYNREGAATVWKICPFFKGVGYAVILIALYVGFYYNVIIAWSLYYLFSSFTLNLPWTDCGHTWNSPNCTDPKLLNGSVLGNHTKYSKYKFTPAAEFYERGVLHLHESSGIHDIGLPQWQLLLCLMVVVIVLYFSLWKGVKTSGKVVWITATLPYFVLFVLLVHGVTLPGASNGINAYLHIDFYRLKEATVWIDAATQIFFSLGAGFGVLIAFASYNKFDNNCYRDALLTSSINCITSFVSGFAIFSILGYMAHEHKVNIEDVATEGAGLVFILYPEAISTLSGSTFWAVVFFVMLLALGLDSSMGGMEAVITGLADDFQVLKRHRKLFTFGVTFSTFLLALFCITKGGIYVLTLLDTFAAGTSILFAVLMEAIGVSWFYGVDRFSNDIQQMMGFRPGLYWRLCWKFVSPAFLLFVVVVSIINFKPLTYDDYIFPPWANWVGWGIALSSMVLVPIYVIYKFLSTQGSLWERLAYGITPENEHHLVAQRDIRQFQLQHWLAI

Row | Structure (SMILES) | half-life [1] | half-life [2] | IC50 [3] | Activity (Rattus norvegicus [4]) | Activity (Rattus norvegicus [5]) | Activity (Rattus norvegicus [5]; tested as the 2H-labelled form)
1 | [2H]C([2H])([2H])N(C[C@H]1CCCC[C@]1(O)c1cccc(O)c1)C([2H])([2H])[2H] | 27.5 h | 12.4 h | 6.7 µM |  |  | 
2 | CN(C)C[C@H]1CCCC[C@]1(O)c1cccc(O)c1 [O-DESMETHYL TRAMADOL] | 26 h | 47 h | > 10 µM |  |  | 
3 | COc1cccc([C@@]2(O)CCCC[C@@H]2CN(C)C)c1 [TRAMADOL] | 16.1 h | 12.3 h | 0.79 µM | Active | Active | Active
4 | [2H]C([2H])([2H])Oc1cccc([C@@]2(O)CCCC[C@@H]2CN(C([2H])([2H])[2H])C([2H])([2H])[2H])c1 | 60.2 h | 120 h | 2 µM |  |  | 
5 | [2H]C([2H])([2H])N(C[C@H]1CCCC[C@]1(O)c1cccc(OC)c1)C([2H])([2H])[2H] | 14.2 h | 9.12 h | 3.2 µM |  |  | 
6 | [2H]C([2H])([2H])Oc1cccc([C@@]2(O)CCCC[C@@H]2CN(C)C)c1 | 22.2 h | 12.4 h | 3.6 µM |  |  | 
